According to ChEMBL document CHEMBL3875153, “Design and synthesis of isatin/triazole conjugates that induce apoptosis and inhibit migration of MGC-803 cells” (Eur J Med Chem, 2016):
The source made the active and inactive calls. The calls are words filed in the database; no cut-off is given here.

Experiments:
[1] = Cytotoxicity against human TE1 cells assessed as growth inhibition after 72 hrs by CCK8 assay; type: functional, cell-based, TE-1
Outline: (§1)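 Exponentially growing cells were trypsinized and seeded at 2 × 10^4 cells/mL (100 µL/well). After 24 h, medium was replaced with compound at 0.5–256 µM (twofold steps). Plates were incubated 72 h at 37 °C, 5% CO2, then with CCK-8 for 4 h. A450 was read. Three independent runs; IC50 given as mean and SD.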

[2] = Cytotoxicity against human MCF7 cells assessed as growth inhibition after 72 hrs by CCK8 assay; type: functional, cell-based; outline: as §1
[3] = Cytotoxicity against human SW780 cells assessed as growth inhibition after 72 hrs by CCK8 assay; type: functional, cell-based; outline: as §1
[4] = Cytotoxicity against human MGC803 cells assessed as growth inhibition after 72 hrs by CCK8 assay; type: functional, cell-based, MGC-803; outline: as §1
[5] = Cytotoxicity against human HL-7702 cells assessed as growth inhibition after 72 hrs by CCK8 assay; type: toxicity, cell-based, L02; conditions: for IC50 at 72 h: human, HL-7702 cells; outline: as §1
[6] = Cytotoxicity against human GES-1 cells assessed as growth inhibition after 72 hrs by CCK8 assay; type: toxicity, cell-based, GES1; conditions: for IC50 at 72 h: human, GES-1 cells; outline: as §1
MGC-803 [7] = assay: Induction of morphological changes in human MGC803 cells assessed as cell rounding up at 5 to 20 uM after 24 hrs by Hoechst 33258 staining based confocal microscopic analysis; type: functional
Outline: (§2)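 MGC-803 cells grown on glass slides to about 70% confluence, treated 24 h at 0, 5, 10, 20 µM. PBS-washed, stained 20 min in dark with 10 µg/mL Hoechst 33258 containing 0.1% Triton X-100, washed, mounted, imaged by laser scanning confocal microscopy. Cell morphology also viewed by inverted microscope.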

MGC-803 [8] = assay: Induction of morphological changes in human MGC803 cells assessed as cell debris at 5 to 20 uM after 24 hrs by Hoechst 33258 staining based confocal microscopic analysis; type: functional; outline: as §2
MGC-803 [9] = assay: Induction of morphological changes in human MGC803 cells assessed as chromatin condensation at 5 to 20 uM after 24 hrs by Hoechst 33258 staining based confocal microscopic analysis; type: functional, cell-based; outline: as §2
MGC-803 [10] = assay: Induction of morphological changes in human MGC803 cells assessed as nuclear condensation at 5 to 20 uM after 24 hrs by Hoechst 33258 staining based confocal microscopic analysis; type: functional, cell-based; outline: as §2
MGC-803 [11] = assay: Induction of morphological changes in human MGC803 cells assessed as nuclear fragmentation at 5 to 20 uM after 24 hrs by Hoechst 33258 staining based confocal microscopic analysis; type: functional, cell-based; outline: as §2
[12] = Cell cycle arrest in human MGC803 cells assessed as accumulation at G0/G1 phase at 5 uM after 24 hrs by propidium iodide staining based flow cytometry (reference value: 54.77%); type: functional; conditions: MGC-803
[13] = Cell cycle arrest in human MGC803 cells assessed as accumulation at S phase at 5 uM after 24 hrs by propidium iodide staining based flow cytometry (reference value: 21.32%); type: functional; conditions: MGC-803
[14] = Cell cycle arrest in human MGC803 cells assessed as accumulation at G2/M phase at 5 uM after 24 hrs by propidium iodide staining based flow cytometry (reference value: 20.66%); type: functional; conditions: MGC-803
[15] = Cell cycle arrest in human MGC803 cells assessed as accumulation at G0/G1 phase at 10 uM after 24 hrs by propidium iodide staining based flow cytometry (reference value: 54.77%); type: functional; conditions: MGC-803
[16] = Cell cycle arrest in human MGC803 cells assessed as accumulation at S phase at 10 uM after 24 hrs by propidium iodide staining based flow cytometry (reference value: 21.32%); type: functional; conditions: MGC-803
[17] = Cell cycle arrest in human MGC803 cells assessed as accumulation at G2/M phase at 10 uM after 24 hrs by propidium iodide staining based flow cytometry (reference value: 20.66%); type: functional; conditions: MGC-803
[18] = Cell cycle arrest in human MGC803 cells assessed as accumulation at G0/G1 phase at 20 uM after 24 hrs by propidium iodide staining based flow cytometry (reference value: 54.77%); type: functional; conditions: MGC-803
[19] = Cell cycle arrest in human MGC803 cells assessed as accumulation at S phase at 20 uM after 24 hrs by propidium iodide staining based flow cytometry (reference value: 21.32%); type: functional; conditions: MGC-803
[20] = Cell cycle arrest in human MGC803 cells assessed as accumulation at G2/M phase at 20 uM after 24 hrs by propidium iodide staining based flow cytometry (reference value: 20.66%); type: functional; conditions: MGC-803
[21] = Cell cycle arrest in human MGC803 cells assessed as accumulation at G2/M phase after 24 hrs by propidium iodide staining based flow cytometry; type: functional; conditions: MGC-803
MGC-803 [22] = assay: Induction of apoptosis in human MGC803 cells after 24 hrs by Annexin-V FITC/propidium iodide staining based flow cytometry; type: functional, cell-based
MGC-803 [23] = assay: Induction of apoptosis in human MGC803 cells assessed as early apoptotic cells at 5 uM after 24 hrs by Annexin-V FITC/propidium iodide staining based flow cytometry (reference value: 0.9 +/- 0.3%); type: functional
MGC-803 [24] = assay: Induction of apoptosis in human MGC803 cells assessed as late apoptotic cells at 5 uM after 24 hrs by Annexin-V FITC/propidium iodide staining based flow cytometry (reference value: 0.4 +/- 0.5%); type: functional
MGC-803 [25] = assay: Induction of apoptosis in human MGC803 cells assessed as early apoptotic cells at 10 uM after 24 hrs by Annexin-V FITC/propidium iodide staining based flow cytometry (reference value: 0.9 +/- 0.3%); type: functional
MGC-803 [26] = assay: Induction of apoptosis in human MGC803 cells assessed as late apoptotic cells at 10 uM after 24 hrs by Annexin-V FITC/propidium iodide staining based flow cytometry (reference value: 0.4 +/- 0.5%); type: functional
MGC-803 [27] = assay: Induction of apoptosis in human MGC803 cells assessed as early apoptotic cells at 20 uM after 24 hrs by Annexin-V FITC/propidium iodide staining based flow cytometry (reference value: 0.9 +/- 0.3%); type: functional
MGC-803 [28] = assay: Induction of apoptosis in human MGC803 cells assessed as late apoptotic cells at 20 uM after 24 hrs by Annexin-V FITC/propidium iodide staining based flow cytometry (reference value: 0.4 +/- 0.5%); type: functional
MGC-803 [29] = assay: Induction of ROS generation in human MGC803 cells at 5 uM after 24 hrs by DCFH-DA staining based flow cytometry (reference value: 2.84%); type: functional
Outline: (§3)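 MGC-803 cells exposed to 0, 5, 10, 20 µM for 24 h, collected, then loaded with DCFH-DA (10 µM) for 30 min at 37 °C. Washed three times in serum-free medium; DCF green fluorescence quantified by flow cytometry as percent fluorescent cells.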

MGC-803 [30] = assay: Induction of ROS generation in human MGC803 cells at 10 uM after 24 hrs by DCFH-DA staining based flow cytometry (reference value: 2.84%); type: functional; outline: as §3
MGC-803 [31] = assay: Induction of ROS generation in human MGC803 cells at 20 uM after 24 hrs by DCFH-DA staining based flow cytometry (reference value: 2.84%); type: functional; outline: as §3
MGC-803 [32] = assay: Induction of ROS generation in human MGC803 cells after 24 hrs by DCFH-DA staining based flow cytometry; type: functional, cell-based; outline: as §3
MGC-803 [33] = assay: Inhibition of LSD1 expression in human MGC803 cells after 24 hrs by Western blot method; type: functional, cell-based
Outline: (§4)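 Cells given 0, 5, 10, 20 µM for 24 h, lysed 30 min in RIPA buffer (50 mM Tris-HCl pH 7.5, 150 mM NaCl, detergents) with protease inhibitors. Cleared lysate protein measured by BCA, resolved by SDS-PAGE, moved to nitrocellulose. Membranes blocked in 5% milk, probed with primary antibodies overnight at 4 °C, then secondary (1:5000) 2 h. ECL detection.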

MGC-803 [34] = assay: Induction of apoptosis in human MGC803 cells assessed as activation of Bax protein expression at 5 to 20 uM after 24 hrs by Western blot method; type: functional, cell-based; outline: as §4
MGC-803 [35] = assay: Induction of apoptosis in human MGC803 cells assessed as inhibition of Bcl2 protein expression at 5 to 20 uM after 24 hrs by Western blot method; type: functional, cell-based; outline: as §4
MGC-803 [36] = assay: Induction of apoptosis in human MGC803 cells assessed as inhibition of Mcl1 protein expression at 5 to 20 uM after 24 hrs by Western blot method; type: functional, cell-based; outline: as §4
MGC-803 [37] = assay: Induction of apoptosis in human MGC803 cells assessed as increase in PARP cleavage at 5 to 20 uM after 24 hrs by Western blot method; type: functional, cell-based; outline: as §4
MGC-803 [38] = assay: Induction of apoptosis in human MGC803 cells assessed as increase in caspase-8 cleavage at 5 to 20 uM after 24 hrs by Western blot method; type: functional, cell-based; outline: as §4
MGC-803 [39] = assay: Induction of apoptosis in human MGC803 cells assessed as increase in caspase-9 cleavage at 5 to 20 uM after 24 hrs by Western blot method; type: functional, cell-based; outline: as §4
MGC-803 [40] = assay: Induction of apoptosis in human MGC803 cells assessed as increase in caspase-3 protein expression at 5 to 20 uM after 24 hrs by Western blot method; type: functional, cell-based; outline: as §4
MGC-803 [41] = assay: Induction of apoptosis in human MGC803 cells assessed as increase in caspase-6 protein expression at 5 to 20 uM after 24 hrs by Western blot method; type: functional, cell-based; outline: as §4
MGC-803 [42] = assay: Induction of apoptosis in human MGC803 cells assessed as increase in caspase-7 protein expression at 5 to 20 uM after 24 hrs by Western blot method; type: functional, cell-based; outline: as §4
MGC-803 [43] = assay: Anti-migratory activity against human MGC803 cells after 24 hrs by Hoechst 33258 staining based transwell assay; type: functional, cell-based
Outline: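 MGC-803 cells, 10,000 per upper chamber in 100 µL medium with 1% FBS plus compound (0, 2, 4, 8 µM). Lower chamber held medium with 20% FBS as chemoattractant. After 24 h, chambers PBS-washed, cells stained with Hoechst 33258 (10 µg/mL), migrated cells counted by high content screening.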

[44] = Homo sapiens, TE-1, 72 h, read-out: IC50
[45] = Homo sapiens, MCF7, 72 h, read-out: IC50
[46] = Homo sapiens, SW780, 72 h, read-out: IC50
[47] = Homo sapiens, MGC-803, 72 h, read-out: IC50

Structure (SMILES): O=C(Cn1cc(CN2C(=O)C(=O)c3c(Cl)ccc(Cl)c32)nn1)OC1CCCCC1
- IC50 [1, 44]: 14.2 µM
- IC50 [2, 45]: 18.9 µM
- IC50 [3, 46]: 25.2 µM
- IC50 [4, 47]: 9.78 µM
- IC50 at 72 h [5]: 40.3 µM
- IC50 at 72 h [6]: 36 µM
- Activity (MGC-803 [7]): Active
- Activity (MGC-803 [8]): Active
- Activity (MGC-803 [9]): Active
- Activity (MGC-803 [10]): Active
- Activity (MGC-803 [11]): Active
- Activity [12]: 48.7%
- Activity [13]: 21.5%
- Activity [14]: 24.1%
- Activity [15]: 40.3%
- Activity [16]: 24%
- Activity [17]: 28.7%
- Activity [18]: 34.8%
- Activity [19]: 23.5%
- Activity [20]: 32.3%
- Activity [21]: Dose-dependent effect
- Activity (MGC-803 [22]): Dose-dependent effect
- Activity (MGC-803 [23]): 7.8%
- Activity (MGC-803 [24]): 5%
- Activity (MGC-803 [25]): 10.3%
- Activity (MGC-803 [26]): 5.7%
- Activity (MGC-803 [27]): 18%
- Activity (MGC-803 [28]): 4.5%
- Activity (MGC-803 [29]): 6.04%
- Activity (MGC-803 [30]): 10.3%
- Activity (MGC-803 [31]): 19.3%
- Activity (MGC-803 [32]): Dose-dependent effect
- inhibition (MGC-803 [33]): Dose-dependent effect
- Activity (MGC-803 [34]): Active
- inhibition (MGC-803 [35]): Active
- inhibition (MGC-803 [36]): Active
- Activity (MGC-803 [37]): Active
- Activity (MGC-803 [38]): Active
- Activity (MGC-803 [39]): Active
- Activity (MGC-803 [40]): Active
- Activity (MGC-803 [41]): Active
- Activity (MGC-803 [42]): Active
- Activity (MGC-803 [43]): Dose-dependent effect

Structure (SMILES): O=C1C(=O)N(Cc2cn(CC(=O)N3CCNCC3)nn2)c2c(Cl)ccc(Cl)c21
- IC50 ([1]; te-1): Nd(Insoluble)
- IC50 ([2]; mcf7): Nd(Insoluble)
- IC50 ([3]; sw780): Nd(Insoluble)
- IC50 ([4]; mgc-803): Nd(Insoluble)
- IC50 ([5]; l02): Nd(Insoluble)
- IC50 ([6]; ges1): Nd(Insoluble)

Structure (SMILES): O=C(Cn1cc(CN2C(=O)C(=O)c3c(Cl)ccc(Cl)c32)nn1)NC1CCCCC1
- IC50 [1, 44]: 25.2 µM
- IC50 [2, 45]: 51.8 µM
- IC50 [3, 46]: 93.3 µM
- IC50 [4, 47]: 17.4 µM
- IC50 at 72 h [5]: 83.9 µM
- IC50 at 72 h [6]: 47.4 µM

Structure (SMILES): O=C(Cn1cc(CN2C(=O)C(=O)c3c(Cl)ccc(Cl)c32)nn1)Nc1ccccc1
- IC50 [1, 44]: 30.6 µM
- IC50 [2, 45]: 38.5 µM
- IC50 [3, 46]: 27 µM
- IC50 [4, 47]: 17.5 µM
- IC50 at 72 h [5]: 24.9 µM
- IC50 at 72 h [6]: 24.9 µM
